What was measured:
[1] = test system: Influenza A virus; assay: Antiviral activity against Influenza A virus A/PR/8/34(H1N1) infected in MDCK cells assessed as reduction in virus-induced cytopathic effect after 3 days by microscopic method; assay type: functional, organism-based, A/Puerto Rico/8/1934(H1N1); conditions: Influenza A virus, A/Puerto Rico/8/1934(H1N1), MDCK, 72 h
In short: (§1)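 Semi-confluent MDCK cells were infected at an MOI of 0.0004 PFU/cell in Ultra-MDCK infection medium with 2 μg/mL TPCK-trypsin, together with compounds. After 3 days at 35 °C, CPE was scored by microscopy and confirmed by MTS formazan viability. EC50 is the concentration giving 50% inhibition of virus-induced CPE. Values are means of two to five independent tests.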

[2] = test system: Influenza A virus; assay: Antiviral activity against Influenza A virus A/PR/8/34(H1N1) infected in MDCK cells after 3 days by MTS assay; assay type: functional, organism-based, A/Puerto Rico/8/1934(H1N1); conditions: Influenza A virus, A/Puerto Rico/8/1934(H1N1), MDCK, 72 h; in short: as §1
[3] = test system: Influenza A virus; assay: Antiviral activity against Influenza A virus A/Virginia/ATCC3/2009(H1N1pdm) infected in MDCK cells assessed as reduction in virus-induced cytopathic effect after 3 days by microscopic method; assay type: functional, organism-based, Influenza A virus (A/Virginia/03/2009(H1N1)); conditions: 72 h; in short: as §1
[4] = test system: Influenza A virus; assay: Antiviral activity against Influenza A virus A/Virginia/ATCC3/2009(H1N1pdm) infected in MDCK cells after 3 days by MTS assay; assay type: functional, organism-based, Influenza A virus (A/Virginia/03/2009(H1N1)); conditions: 72 h; in short: as §1
[5] = test system: H3N2 subtype; assay: Antiviral activity against Influenza A virus A/HK/7/87(H3N2) infected in MDCK cells assessed as reduction in virus-induced cytopathic effect after 3 days by microscopic method; assay type: functional, organism-based; conditions: A/Hong Kong/7/1987(H3N2), 72 h; in short: as §1
[6] = test system: H3N2 subtype; assay: Antiviral activity against Influenza A virus A/HK/7/87(H3N2) infected in MDCK cells after 3 days by MTS assay; assay type: functional, organism-based; conditions: A/Hong Kong/7/1987(H3N2), 72 h; in short: as §1
[7] = test system: Influenza B virus; assay: Antiviral activity against Influenza B virus B/HK/05/72 infected in MDCK cells assessed as reduction in virus-induced cytopathic effect after 3 days by microscopic method; assay type: functional, organism-based; conditions: B/Hong Kong/05/1972, MDCK, 72 h; in short: as §1
[8] = test system: Influenza B virus; assay: Antiviral activity against Influenza B virus B/HK/05/72 infected in MDCK cells after 3 days by MTS assay; assay type: functional, organism-based; conditions: B/Hong Kong/05/1972, MDCK, 72 h; in short: as §1
[9] = (§2) Cytotoxicity against MDCK cells assessed as reduction in cell viability after 3 days by MTS assay; assay type: cell-based, Canis lupus familiaris; conditions: dog, MDCK cells
[10] = Cytotoxicity against MDCK cells assessed as alteration in cell morphology after 3 days by microscopic method; assay type: cell-based, Canis lupus familiaris; conditions: dog
In short: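 Mock-infected MDCK cells were treated with compounds in parallel with the antiviral assay, 3 days at 35 °C. MCC is the concentration causing minimal change in cell morphology by microscopy. CC50 is the 50% cytotoxic concentration by MTS formazan viability assay.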

[11] = test system: Influenza B virus; assay: Antiviral activity against Influenza B virus B/Ned/537/05 infected in MDCK cells assessed as reduction in virus-induced cytopathic effect after 3 days by microscopic method; assay type: functional, organism-based; conditions: B/Ned/537/05, MDCK, 72 h
In short: (§3)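 Semi-confluent MDCK cells were infected at an MOI of 0.0004 PFU/cell in Ultra-MDCK infection medium with 2 μg/mL TPCK-trypsin, together with compounds. After 3 days at 35 °C, CPE was scored by microscopy and confirmed by MTS formazan viability. Values are means of two to five independent tests.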

[12] = test system: Influenza B virus; assay: Antiviral activity against Influenza B virus B/Ned/537/05 infected in MDCK cells after 3 days by MTS assay; assay type: functional, organism-based; conditions: B/Ned/537/05, MDCK, 72 h; in short: as §3
[13] = test system: MDCK; assay: as §2; assay type: cell-based, Canis lupus familiaris; conditions: dog, mdck, 72 h
[14] = test system: Human coronavirus 229E; assay: Antiviral activity against Human coronavirus 229E infected in HEL299 cells assessed as reduction in virus induced cytopathic effect after 5 days by microscopic method; assay type: functional, organism-based; conditions: HEL 299, 120 h
In short: (§4)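 Confluent HEL 299 cells in medium with 2% FCS were exposed to HCoV-229E (100 CCID50/well) together with compounds and held for 5 days at 35 °C. EC50 (CPE reduction) and MCC (minimal morphology change) were determined by microscopy. SI is MCC/EC50.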

[15] = Cytotoxicity against HEL299 cells assessed as changes in cell morphology after 5 days by microscopic method; assay type: cell-based, HEL 299; conditions: human; in short: as §4
[16] = test system: Human coronavirus 229E; assay: Antiviral activity against Human coronavirus 229E infected in human A549 cells assessed as reduction in virus RNA level after 3 days by qRT-PCR method; assay type: functional; conditions: A549, 72 h
In short: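 Confluent A549 cells were infected with HCoV-229E in 2% FCS medium with compounds present. The inoculum was removed at 1 h and compounds were kept on at 35 °C. Supernatants were harvested at day 3, lysed at 75 °C for 10 min, and viral genome copies counted by one-step qRT-PCR.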

[17] = Cytotoxicity against human A549 cells assessed as changes in cell morphology after 3 days by microscopic method; assay type: cell-based
In short: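 Mock-infected A549 cells were incubated with compounds for 3 days. MCC is the concentration causing minimal change in cell morphology by microscopy.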

Structure (SMILES) | EC50 [1] [µM] | EC50 [2] [µM] | EC50 [3] [µM] | EC50 [4] [µM] | EC50 [5] [µM] | EC50 [6] [µM] | EC50 [7] [µM] | EC50 [8] [µM] | CC50 at 72 h [9] [µM] | MCC at 72 h [10] [µM] | EC50 [11] [µM] | EC50 [12] [µM] | CC50 [13] [µM] | EC50 [14] [µM] | MCC at 120 h [15] [µM] | EC90 [16] [µM] | EC99 [16] [µM] | MCC at 72 h [17] [µM]
CC(=O)N[C@H]1[C@H](O[C@@H]2c3ccc(c(Cl)c3)Oc3cc4cc(c3O)Oc3ccc(cc3Cl)C[C@H]3NC(=O)[C@H](n5cc(CCOc6c7cc(C(C)(C)C)cc6Cc6cc(C(C)(C)C)cc(c6O)Cc6cc(C(C)(C)C)cc(c6O)Cc6cc(C(C)(C)C)cc(c6O)C7)nn5)c5ccc(O)c(c5)Oc5cc(O)cc(c5)[C@H](NC3=O)C(=O)N[C@H]4C(O)N[C@H]3C(=O)N[C@H]2C(=O)N[C@@H](C(=O)O)c2cc(O)cc(O)c2-c2cc3ccc2O)O[C@H](CO)[C@@H](O)[C@@H]1O (stereo not given in full) | > 100 | 43 | 8.9 | 6.7 | > 100 | 5.2 | > 100 | 5.7 | ≥ 58 | ≥ 20 |  |  |  |  |  |  |  | 
CC(=O)N[C@H]1[C@H](O[C@@H]2c3ccc(c(Cl)c3)Oc3cc4cc(c3O)Oc3ccc(cc3Cl)C[C@H]3NC(=O)[C@H](n5cc(CO[C@@H]6[C@H](OCc7ccccc7)[C@@H](OCc7ccccc7)[C@H](O[C@H]7[C@H](OCc8ccccc8)[C@@H](OCc8ccccc8)[C@H](Sc8ccccc8)O[C@@H]7COCc7ccccc7)O[C@@H]6COCc6ccccc6)nn5)c5ccc(O)c(c5)Oc5cc(O)cc(c5)[C@H](NC3=O)C(=O)N[C@H]4C(O)N[C@H]3C(=O)N[C@H]2C(=O)N[C@@H](C(=O)O)c2cc(O)cc(O)c2-c2cc3ccc2O)O[C@H](CO)[C@@H](O)[C@@H]1O (stereo not given in full) | > 100 | > 100 | 8.9 | 7.3 | 8.9 | 20 | 6.6 | 4 | > 100 | ≥ 20 |  |  |  |  |  |  |  | 
CCCCCCOCc1cn([C@H]2C(=O)N[C@@H]3Cc4ccc(c(Cl)c4)Oc4cc5cc(c4O)Oc4ccc(cc4Cl)[C@@H](O[C@@H]4O[C@H](CO)[C@@H](O)[C@H](O)[C@H]4NC(C)=O)[C@H]4NC(=O)[C@H](NC(O)[C@@H]5NC(=O)[C@@H](NC3=O)c3cc(O)cc(c3)Oc3cc2ccc3O)c2ccc(O)c(c2)-c2c(O)cc(O)cc2[C@H](C(=O)O)NC4=O)nn1 (stereo not given in full) | > 100 | > 100 | > 100 | > 100 | 15 | 13 | 17 | 11 | 53 | ≥ 20 |  |  |  |  |  |  |  | 
CCCCCCCCOCc1cn([C@H]2C(=O)N[C@@H]3Cc4ccc(c(Cl)c4)Oc4cc5cc(c4O)Oc4ccc(cc4Cl)[C@@H](O[C@@H]4O[C@H](CO)[C@@H](O)[C@H](O)[C@H]4NC(C)=O)[C@H]4NC(=O)[C@H](NC(O)[C@@H]5NC(=O)[C@@H](NC3=O)c3cc(O)cc(c3)Oc3cc2ccc3O)c2ccc(O)c(c2)-c2c(O)cc(O)cc2[C@H](C(=O)O)NC4=O)nn1 (stereo not given in full) | > 100 | 2.2 | 1.8 | 1.9 | 2.1 | 1.5 | 1.8 | 1.9 | 13 | ≥ 4 |  |  |  |  |  |  |  | 
CCCCCCCCOCc1cn(CCOCCOCCOCCOCc2cn([C@H]3C(=O)N[C@@H]4Cc5ccc(c(Cl)c5)Oc5cc6cc(c5O)Oc5ccc(cc5Cl)[C@@H](O[C@@H]5O[C@H](CO)[C@@H](O)[C@H](O)[C@H]5NC(C)=O)[C@H]5NC(=O)[C@H](NC(O)[C@@H]6NC(=O)[C@@H](NC4=O)c4cc(O)cc(c4)Oc4cc3ccc4O)c3ccc(O)c(c3)-c3c(O)cc(O)cc3[C@H](C(=O)O)NC5=O)nn2)nn1 (stereo not given in full) | > 100 | > 100 | > 100 | > 100 | > 100 | > 100 |  |  |  | 20 | > 100 | > 100 | 19 | 8.9 | 100 | 23 | 30 | > 50
CCCCCCOCc1cn(CCOCCOCCOCCOCc2cn([C@H]3C(=O)N[C@@H]4Cc5ccc(c(Cl)c5)Oc5cc6cc(c5O)Oc5ccc(cc5Cl)[C@@H](O[C@@H]5O[C@H](CO)[C@@H](O)[C@H](O)[C@H]5NC(C)=O)[C@H]5NC(=O)[C@H](NC(O)[C@@H]6NC(=O)[C@@H](NC4=O)c4cc(O)cc(c4)Oc4cc3ccc4O)c3ccc(O)c(c3)-c3c(O)cc(O)cc3[C@H](C(=O)O)NC5=O)nn2)nn1 (stereo not given in full) | > 100 | > 100 | > 100 | > 100 | > 100 | > 100 |  |  |  | 100 | > 100 | > 100 | 51 | 44 | ≥ 100 | 25 | 44 | > 50
CC(=O)N[C@H]1[C@H](O[C@@H]2c3ccc(c(Cl)c3)Oc3cc4cc(c3O)Oc3ccc(cc3Cl)C[C@H]3NC(=O)[C@H](NS(=O)(=O)c5ccccc5)c5ccc(O)c(c5)Oc5cc(O)cc(c5)[C@H](NC3=O)C(=O)N[C@H]4C(O)N[C@H]3C(=O)N[C@H]2C(=O)N[C@@H](C(=O)O)c2cc(O)cc(O)c2-c2cc3ccc2O)O[C@H](CO)[C@@H](O)[C@@H]1O (stereo not given in full) | 16 | 27 | 46 | 52 | 25 | 23 |  |  |  | 100 | 51 | 21 | > 100 | 5.5 | ≥ 20 | 6.8 | 11 | > 50

From ChEMBL document CHEMBL4270630
